The source of these data is paper PMC11559620 (Science Advances, 2024).

Entries after “also recorded” stand apart in the source; their conditions may differ. Like-named read-outs stand apart in the source and are kept apart here.

A word on the Kd: it is the free concentration of one partner at which half of the binding sites on the other are occupied at equilibrium, for simple one-to-one binding.

One data set relates to NHX1. The data set can be described thus: Yeast two-hybrid assay, CMD1 with NHX1. The conditions noted are these: fig. S1A. Type of data set: cell-based, Arabidopsis.
The next data set has as its system NHX1 to NHX4. In words: Yeast two-hybrid assay, CML17 with vacuolar NHX1 to NHX4. To be noted: fig. S1B. Type of data set: cell-based, Arabidopsis. The gist of the method: (§1)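 Strain AH109 was cotransformed with NHX C-terminal fragments in pGBKT7 (GAL4 BD) and CML17 or CML18 in pGADT7 (GAL4 AD), selected on YNB-Trp-Leu. Cultures were grown at 28°C to saturation (OD600 ~2), then 5-μl drops of 10-fold dilutions were spotted on YNB-Trp-Leu, -His-Trp-Leu and -Ade-Trp-Leu. Plates were incubated at 28°C for 3–4 days. p53/pSV40 served as positive control, empty vectors as negative.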

For another data set, the system named is CBD. In words: Split-ubiquitin assay, interaction of pore domain with CBD. Format: cell-based, Arabidopsis. To be noted: yeast; YNB without adenine and histidine, 3 days at 28°C. The gist of the method:
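Split-ubiquitin assay in yeast: NHX1 pore domain (residues M1–T292) was fused to Cub-PLV (pMetYCgate). The CBD (S486–G516) or the intervening loop (L453–N480) was fused to NubG (pNXgate32). KAT1 served as dimerisation positive control and CBD negative control. Double transformants were spotted on YNB with and without adenine and histidine. Expression was checked by HA/c-Myc immunoblot.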

The subject of data set [1] is CML18. In words: Yeast two-hybrid assay, interaction with CML18. Type of data set: cell-based, Arabidopsis. To be noted: C-terminal cytosolic fragments; selective YNB media. The gist of the method:
as §1

The subject of data set [2] is AXT3K strain. In words: Complementation assay, hygromycin B resistance of yeast AXT3K. Format: cell-based, Saccharomyces cerevisiae.
The test system of data set [3] is CML18. In words: Bimolecular fluorescence complementation, interaction with CML18. Format: cell-based, Arabidopsis. The conditions noted are these: leaves of N. benthamiana. Summed up: (§2)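 Agrobacterium GV3101 carrying BiFC constructs was co-infiltrated with a p19-transformed strain into 5- to 6-week-old N. benthamiana leaves. Full-length NHX1 or NHX2 and CML18 were each fused to complementary halves of eYFP. Empty pSPYCE(M) served as negative control. The lower epidermis was imaged by confocal microscopy (515-nm laser, 60× objective) under constant imaging settings, using a YFP filter.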

The test system of a further data set is NHX2. The data set can be described thus: Bimolecular fluorescence complementation, interaction with NHX2. To be noted: leaves of N. benthamiana. Type of data set: cell-based, Arabidopsis. The gist of the method: as §2
For a further data set, the system named is C terminus of NHX1. The data set can be described thus: Yeast two-hybrid assay, dimerization with C terminus of NHX1. Format: cell-based, Arabidopsis. The conditions noted are these: fig. S2; cytosolic C-terminal domains.
For data set [4], the system named is AXT3K strain. In words: Growth of AXT3K in pH-buffered liquid media with hygromycin B. Type of data set: cell-based, Saccharomyces cerevisiae. The conditions noted are these: buffered at acidic or neutral pH; OD600 after 24h. The gist of the method: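 Strain AXT3K (ena1-4, nha1 and nhx1 deletions; HygB-sensitive) carried NHX1 alleles in pDR195, selected on YNB lacking His and Ura. Cultures were grown overnight at 30°C and adjusted to OD600 0.5. Then 20 μl was inoculated into 200 μl liquid medium per well and serially diluted 10-fold. Incubation was at 30°C, with OD600 read at 24 and 48 h. Three independent transformants were tested per construct.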

For another data set, the system named is yeast vacuoles. In words: Vacuolar pH of yeast by BCECF-AM. Format: cell-based, Saccharomyces cerevisiae. The conditions noted are these: n = 8.
In data set [5] the target is CML-BD peptide, synthetic peptide of the CML18-binding motif of NHX1 (residues D485 to R518) (Arabidopsis thaliana). The data set can be described thus: ITC. In general terms: Isothermal titration calorimetry measures the heat released or taken up as one component is titrated into another.
For data set [6] the target is unchanged. The data set can be described thus: ITC. This is another data set of the same source.

As to “CMD1: the only calmodulin protein produced in S. cerevisiae”, the “interaction with NHX1 (Y2H)” value in the data set with NHX1 is “negative results”.

B1: CML17: calmodulin-like protein of Arabidopsis, At1g32250 (protein)
chain: MSHKVSKKLDEEQINELREIFRSFDRNKDGSLTQLELGSLLRALGVKPSPDQFETLIDKADTKSNGLVEFPEFVALVSPELLSPAKRTTPYTEEQLLRLFRIFDTDGNGFITAAELAHSMAKLGHALTVAELTGMIKEADSDGDGRINFQEFAKAINSAAFDDIWG
modifications: left off: Gal4 activation domain (vector pGADT7), end not stated, kept
As to B1, the “interaction with vacuolar NHX1 to NHX4 (Y2H)” value in the data set on NHX1 to NHX4 is listed as “failed to demonstrate interaction”.

B2: pore domain (TM1 to TM9): pore domain of NHX1 (residues M1 to T292) fused to Cub-PLV (protein)
chain: MLDSLVSKLPSLSTSDHASVVALNLFVALLCACIVLGHLLEENRWMNESITALLIGLGTGVTILLISKGKSSHLLVFSEDLFFIYLLPPIIFNAGFQVKKKQFFRNFVTIMLFGAVGTIISCTIISLGVTQFFKKLDIGTFDLGDYLAIGAIFAATDSVCTLQVLNQDETPLLYSLVFGEGVVNDATSVVVFNAIQSFDLTHLNHEAAFHLLGNFLYLFLLSTLLGAATGLISAYVIKKLYFGRHSTDREVALMMLMAYLSYMLAELFDLSGILTVFFCGIVMSHYTWHNVT
modifications: left off: Cub-PLV, end not stated, kept
Turning to B2, the “interaction with CBD (split-ubiquitin)” value in the data set with CBD is recorded as “confirmed”.

B3: NHX1: vacuolar K+/H+ exchanger of Arabidopsis; C-terminal T435 to A538 in Y2H (protein, UniProt Q68KI4 435-538, looked up, fragment)
chain: TKPLISYLLPHQNATTSMLSDDNTPKSIHIPLLDQDSFIEPSGNHNVPRPDSIRGFLTRPTRTVHYYWRQFDDSFMRPVFGGRGFVPFVPGSPTERNPPDLSKA
Turning to B3, the “interaction with CML18 (Y2H)” value in the data set on CML18 [1] is listed as “strongly; also recorded: CML18 binding was confirmed”. Besides, the “HygB resistance / protein activity in AXT3K” value with AXT3K strain [2] (YPD + HygB (50 μg/ml), 30°C) is “suppressed the HygB sensitivity”. Besides, in the data set on CML18 [3], the “interaction with CML18 (BiFC)” value is reported as “interacted with CML18”. The “interaction with NHX2 (BiFC)” value with NHX2 is “interacted with NHX2-cYFP”. In addition, in the data set on C terminus of NHX1, the “homodimerization / heterodimerization (Y2H)” value is recorded as “positive results”.

B4: D506N (protein, UniProt Q68KI4 1-538, looked up, variant D506N)
Sodium/hydrogen exchanger 1: MLDSLVSKLPSLSTSDHASVVALNLFVALLCACIVLGHLLEENRWMNESITALLIGLGTGVTILLISKGKSSHLLVFSEDLFFIYLLPPIIFNAGFQVKKKQFFRNFVTIMLFGAVGTIISCTIISLGVTQFFKKLDIGTFDLGDYLAIGAIFAATDSVCTLQVLNQDETPLLYSLVFGEGVVNDATSVVVFNAIQSFDLTHLNHEAAFHLLGNFLYLFLLSTLLGAATGLISAYVIKKLYFGRHSTDREVALMMLMAYLSYMLAELFDLSGILTVFFCGIVMSHYTWHNVTESSRITTKHTFATLSFLAETFIFLYVGMDALDIDKWRSVSDTPGTSIAVSSILMGLVMVGRAAFVFPLSFLSNLAKKNQSEKINFNMQVVIWWSGLMRGAVSMALAYNKFTRAGHTDVRGNAIMITSTITVCLFSTVVFGMLTKPLISYLLPHQNATTSMLSDDNTPKSIHIPLLDQDSFIEPSGNHNVPRPDSIRGFLTRPTRTVHYYWRQFNDSFMRPVFGGRGFVPFVPGSPTERNPPDLSKA
As to B4, in the data set on CML18 [1], the “interaction with CML18 (Y2H)” value is listed as “lost the ability to bind CML18”. Also, the “HygB resistance / protein activity in AXT3K” value in the data set on AXT3K strain [2] (YPD + HygB (50 μg/ml), 30°C) was “inactive; also recorded: unable to suppress the sensitivity of the nhx1 mutant to HygB”; in the data set on AXT3K strain [2] (in combination with H499L), “inactive”. Also, the “activity irrespective of pH of growth media” value in the data set with AXT3K strain [4] is “inactive”. Also, the “vacuolar pH (pHvac)” value with yeast vacuoles was “overly acidic”.

B5: CML18, recombinant, purified (natural protein)
chain: MSCDGGKPAPAKLGDEQLAELREIFRSFDQNKDGSLTELELGSLLRSLGLKPSQDQLDTLIQKADRNNNGLVEFSEFVALVEPDLVKCPYTDDQLKAIFRMFDRDGNGYITAAELAHSMAKLGHALTAEELTGMIKEADRDGDGCIDFQEFVQAITSAAFDNAWG
In the case of B5, the values for the Kd in data set [5] and in [6] were 2.21 µM and 3.02 µM, respectively. The stoichiometry N (CML-BD binding sites per CML18 monomer) in [6] stood at 2.
